Screens (PubChem)
A selection: hits, their analogues and other compounds. The true share with any hit is near 2.3%.
Fam108B inh: blocks mouse Fam108B hydrolase in RBBP9 counter-screen | recombinant Fam108B, FP-Rh probe fluorescence polarization | inhibition, % at 9.51 µM | 300,000 tested, 0.33% active | AID 1947;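 active = inhibition above the screen mean inhibition plus 3 SD, computed separately per campaign, cut at about 18% in these data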;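 also: inhibitors lower polarization as less probe binds the enzyme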
GSTO1 inh: blocks human GSTO1 in RBBP9 counter-screen; P78417; recombinant GSTO1, activity-based probe fluorescence polarization; inhibition, % at 5.96 µM; 300,000 tested, 1.1% active; AID 1974;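 active = inhibition above the campaign mean inhibition plus 3 SD, cut at about 35% in these data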
Target sequence (P78417 whole entry, looked up): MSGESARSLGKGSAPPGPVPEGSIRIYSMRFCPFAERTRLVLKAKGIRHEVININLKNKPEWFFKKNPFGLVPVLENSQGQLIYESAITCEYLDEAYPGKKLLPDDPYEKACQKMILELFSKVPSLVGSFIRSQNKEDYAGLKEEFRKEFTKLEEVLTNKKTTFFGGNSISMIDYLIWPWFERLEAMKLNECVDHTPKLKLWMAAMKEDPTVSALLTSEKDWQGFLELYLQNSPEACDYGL
PRMT1 inh: PRMT1 (human) inhibition, primary screen; inhibition, % at 2.79 µM; 370,000 tested, 1.3% active; Q99873; recombinant PRMT1, activity-based probe fluorescence polarization; AID 652257;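 active = inhibition above about 21% made by adding two undisclosed values, limit read from the data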
Target sequence (Q99873 whole entry, looked up): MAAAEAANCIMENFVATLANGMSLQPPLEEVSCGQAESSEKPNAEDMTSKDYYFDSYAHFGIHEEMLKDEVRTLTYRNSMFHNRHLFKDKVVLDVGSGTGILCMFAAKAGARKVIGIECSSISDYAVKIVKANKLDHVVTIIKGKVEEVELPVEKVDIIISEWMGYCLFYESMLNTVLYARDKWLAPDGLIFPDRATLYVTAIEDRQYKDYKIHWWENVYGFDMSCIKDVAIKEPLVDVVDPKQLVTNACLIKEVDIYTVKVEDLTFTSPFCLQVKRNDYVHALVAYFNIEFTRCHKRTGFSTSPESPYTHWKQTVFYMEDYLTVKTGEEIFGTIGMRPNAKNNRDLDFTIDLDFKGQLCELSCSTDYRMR
PAD4 FP inh: blocks human protein arginine deiminase 4 | Q9UM07 | recombinant PAD4, RCA probe fluorescence polarization | inhibition, % at 6.36 µM | 330,000 tested, 0.41% active | AID 485272;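 active = percent inhibition above a cutoff equal to the mean of all tested compounds plus 3 SD, cut at about 15% in these data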
PME-1 inh: PME-1 (human) inhibition. recombinant PME-1, FP-Rh probe fluorescence polarization. inhibition, % at 5.9 µM. 320,000 tested, 0.53% active. AID 2130;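 active = inhibition above the campaign mean of all compounds plus 3 SD, cut at about 26% in these data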;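 also: competitive labeling of PME-1 active site by serine hydrolase directed probe; inhibitors block probe labeling so polarization falls and inhibition rises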
RBBP9 inh: inhibitors of human serine hydrolase RBBP9; O75884; recombinant RBBP9, FP-Rh probe fluorescence polarization; inhibition, % at 7.94 µM; 220,000 tested, 0.2% active; AID 1515;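 active = inhibition above the campaign mean of all tested compounds plus 3 SD, cut at about 14% in these data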
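system = RBBP9 protein | input = RBBP9 at 2.5 µM in dispensed solution, before mixing | measured by = fluorescence polarization (mP), excitation 525 nm, emission 598 nm | incubation = enzyme-compound preincubation 30 min, then probe labeling 45 min, 25 °C | buffer or medium = Tris-NaCl-Pluronic buffer, pH 8.0 | compound = single dose 7.94 µM | also added = FP-Rh probe, 375 nM dispensing solution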
Fam108b inh conf: confirmation of mouse Fam108b serine hydrolase inhibitors; shares compounds with Fam108B inh; recombinant Fam108b, FP-Rh probe fluorescence polarization; inhibition, % at 9.51 µM; 930 tested, 44% active; AID 1978;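 active = inhibition above a limit from the primary screen, the mean over all compounds plus 3 SD, cut at about 19% in these data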;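 also: inhibitors free the probe so polarization falls as inhibition rises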
Fam108b inh: inhibits mouse Fam108b in gel-based ABPP; shares compounds with Fam108B inh; recombinant Fam108b, fluorophosphonate probe; inhibition, % at 20 µM; 260 tested, 44% active; AID 588649; in the data active = inhibition above about 40%
Of the large screens only hits and unclear results are named; the others gave an inactive call (follow-up assays come after a bar, where shown).

Cc1cc(C)c2c(c1)NC(C(=O)O)C1CC=CC21 (centres undefined)	Fam108B inh 21, PRMT1 inh 32 (no result: RBBP9 inh) | Fam108b inh conf inactive
COc1ccc(NS(=O)(=O)c2cccc(C(=O)OCC(=O)c3c(N)n(C)c(=O)n(C)c3=O)c2)cc1	none (no result: Fam108B inh, GSTO1 inh, PME-1 inh, RBBP9 inh)
N=C1/C(=C/c2cccn2CCOc2ccccc2)C(=O)N=C2SC=C(c3ccccc3)N12	Fam108B inh 19 | Fam108b inh conf inactive
COCCOC(=O)c1c(N)n(CCCN2CCOCC2)c2nc3ccccc3nc12	none
NNC(=O)c1oc2nc(-c3cccs3)cc(-c3ccco3)c2c1N	Fam108B inh 24 (no result: RBBP9 inh) | Fam108b inh conf 24
O=C(NCc1ccccc1Cl)[C@H]1CCCN1C(=O)[C@H]1CCCN1C(=O)c1cccc2ccccc12	none (no result: Fam108B inh, GSTO1 inh, PAD4 FP inh, PME-1 inh, RBBP9 inh)
O=c1c2cc([N+](=O)[O-])cc([N+](=O)[O-])c2[nH]n1-c1ccccc1	none (no result: RBBP9 inh)
COc1cccc(/C=N/Nc2ccc([N+](=O)[O-])cn2)c1O	Fam108B inh 51, PME-1 inh 75 (no result: RBBP9 inh) | Fam108b inh conf inactive
CCOC(=O)N1CCc2[nH]c3ccc(C)cc3c2C1	none
COc1ccc(Br)cc1/C=N/Nc1cccc(C(=O)O)c1	none
O=C(CNC(=S)NC(=O)c1ccc(Cl)cc1)c1ccccc1	none
COc1cc(C2c3[nH]c4ccccc4c3C[C@H]3C(=O)N(CCO)CC(=O)N23)cc(OC)c1OC (some centres undefined)	none (no result: RBBP9 inh)
O=C(O)c1ccc(N/N=C/c2ccc(-c3cc(Cl)ccc3Cl)o2)cc1	Fam108B inh 22 | Fam108b inh conf inactive
O=C(CNS(=O)(=O)c1cccc2nonc12)NCc1ccc(F)cc1	none
O=[N+]([O-])c1cc(/C=N/Nc2nc3ccccc3[nH]2)c(O)cc1O	Fam108B inh 19 | Fam108b inh conf inactive
O=C1C(=O)c2ccccc2C([O-])=C1[n+]1ccccc1	none
O=C(CSc1nnc(Cc2csc(Nc3cccc(Cl)c3)n2)o1)N1CCc2ccccc21	Fam108B inh 19 | Fam108b inh conf inactive
CC(C)c1ccc(S(=O)(=O)/N=C2/C=C(Sc3ncn[nH]3)C(=O)c3ccccc32)cc1	Fam108B inh 58, GSTO1 inh 85, PAD4 FP inh 38, PME-1 inh 42 (no result: PRMT1 inh) | Fam108b inh conf 36
COc1cccc(/C=N/Nc2nc(Nc3ccc([N+](=O)[O-])cc3)nc(N3CCCC3)n2)c1O	Fam108B inh 25 | Fam108b inh conf 31
Cc1onc(-c2c(F)cccc2Cl)c1C(=O)N1C=CC(C(F)(F)F)=NCC1	none
Cc1ccc2c(c1C)NC(C(=O)O)C1CC=CC21 (centres undefined)	Fam108B inh 23, GSTO1 inh 51 (no result: PRMT1 inh, RBBP9 inh) | Fam108b inh conf inactive
COc1ccc2c(c1)cc(C(=O)N/N=C/c1c(O)c(C(=O)O)cc3ccccc13)n2C	Fam108B inh 43, PME-1 inh 49 (no result: RBBP9 inh) | Fam108b inh conf inactive
COc1cc2nc(Nc3ccc(C)c(Cl)c3)nc(N)c2cc1OC	Fam108B inh 23, PME-1 inh 35 (no result: RBBP9 inh) | Fam108b inh conf inactive
COc1ccc(Nc2sc(C(=O)Nc3cccc(Cl)c3)c(N)c2C(=O)Nc2ccccc2OC)cc1	Fam108B inh 51, PME-1 inh 30 (no result: PRMT1 inh) | Fam108b inh conf inactive
COc1ccc(S(=O)(=O)N2CCCCCC2)cc1C(=O)NCc1ccccc1Cl	none (no result: Fam108B inh, GSTO1 inh, PAD4 FP inh, PME-1 inh, RBBP9 inh)
Clc1ccc2[nH]c3c(c2c1)CCc1cn[nH]c1-3	Fam108B inh 22, PME-1 inh 40 | Fam108b inh conf inactive
O=C(NCc1ccc(F)cc1)C1CCCN(c2nc3ccccc3o2)C1 (centres undefined)	none (no result: Fam108B inh, GSTO1 inh, PAD4 FP inh, PME-1 inh, RBBP9 inh)
O=C(CNc1ccc2ccccc2c1)N/N=C/c1cc2ccccc2nc1Cl	Fam108B inh 37, PME-1 inh 52 | Fam108b inh conf inactive
CCCC(=O)Nc1nc2ccc(OC)cc2s1	none
Cc1nn(CCC#N)c(NC(=O)c2ccc(Cl)cc2)c1P(=O)(Nc1ccc([N+](=O)[O-])cc1)N1CCOCC1 (centres undefined)	none
COC(=O)Cc1ccccc1NS(=O)(=O)c1ccc(C)cc1	none (no result: Fam108B inh, GSTO1 inh, PAD4 FP inh, PME-1 inh, RBBP9 inh)
N=C1/C(=C/c2ccc(-c3cccc(C(=O)O)c3)o2)C(=O)N=C2SC=C(c3ccccc3)N12	Fam108B inh 37 | Fam108b inh conf 18
O=C(COc1ccccc1C(=O)N/N=C\c1ccc(O)c(O)c1)N/N=C/c1ccc(O)c(O)c1	Fam108B inh 35, PME-1 inh 35 (no result: PRMT1 inh) | Fam108b inh conf inactive
Cc1ccc(-c2cc(-c3ccco3)c3c(N)c(C(=O)NN)oc3n2)cc1	Fam108B inh 30 | Fam108b inh conf inactive
CCOC(=O)Cc1csc(NC(=O)Nc2ccc(OC(F)(F)F)cc2)n1	none
CC1CCN(CCCNC(=O)c2cc3c(=O)n(C)c4ccccc4c3n2C)CC1	none
Nc1ccc(C#Cc2ccc3sc4ccccc4c(=O)c3c2)cc1	Fam108B inh 22 (no result: RBBP9 inh) | Fam108b inh conf inactive
O=[N+]([O-])c1ccc(O)c(/C=N\N=C2c3ccccc3-c3ccccc32)c1	Fam108B inh 21 | Fam108b inh conf inactive
COc1ccc(CCNC(=O)C/C(C)=N/NC(=O)C2CCCCC2)cc1OC	none
O=C(O)c1cccc(-c2ccc(/C=N/Nc3ccc([N+](=O)[O-])cc3)o2)c1	Fam108B inh 23, PME-1 inh 33 | Fam108b inh conf 20
Cc1ccc(NC(=O)c2ccc(Nc3c([N+](=O)[O-])cc([N+](=O)[O-])cc3[N+](=O)[O-])cc2)cc1	Fam108B inh 22, PME-1 inh 36 | Fam108b inh conf inactive
Cc1ccc(C(=O)NCc2ccc(Cl)cc2)cc1S(=O)(=O)N1CCCCC1	none (no result: Fam108B inh, GSTO1 inh, RBBP9 inh)
CC(C)COc1ccc(C(=O)NC(CC(C)C)C(=O)O)cc1 (centres undefined)	none
OC(CNCc1ccccc1)Cn1ccc2ccccc21 (centres undefined)	none
O=C(Nc1ccc(Cl)c(C(F)(F)F)c1)[C@@H]1CC=C[C@@H]2CCN(C3CC3)C(=O)[C@@H]21	none (no result: RBBP9 inh)
CC(C)c1nc(N2CCCC2)c(C#N)c2c1CCCC2	none
Cn1c(O)c(/C=N/NC(=O)c2cc3ccccc3cc2O)c2ccccc21	Fam108B inh 36, PME-1 inh 70 (no result: RBBP9 inh) | Fam108b inh conf 31
COc1ccc(NC(=O)CSc2nnc(-c3ccccc3C)n2N)cc1OC	none
O=[N+]([O-])c1ccccc1CS(=O)(=O)c1ccccc1	none (no result: RBBP9 inh)
COc1ccccc1CCNC(=O)C(=O)NCC1OCCCN1S(=O)(=O)c1ccc(F)cc1C (centres undefined)	none (no result: RBBP9 inh)
O=C(O)c1ccc(N/N=C/c2ccc(-c3ccc(Cl)cc3Cl)o2)cc1	Fam108B inh 28, PME-1 inh 64 | Fam108b inh conf 23
CCC(C)(C)NC(=O)C(c1ccncc1)N(Cc1ccc(C)cc1)C(=O)c1csnn1 (centres undefined)	none
CCC(=O)N1c2ccc(S(=O)(=O)NC3CCCCC3)cc2CC1C (centres undefined)	none (no result: RBBP9 inh)
COc1ccc(-c2cc(=O)c3ccc(O)cc3o2)cc1OC	none (no result: Fam108B inh, GSTO1 inh, PAD4 FP inh, PME-1 inh, RBBP9 inh)
